Reference: article PMC10796979 (The Journal of Biological Chemistry, 2023)

T1: C3aR1 (Homo sapiens, UniProt Q16581)
T1 sequence (Q16581 1-482): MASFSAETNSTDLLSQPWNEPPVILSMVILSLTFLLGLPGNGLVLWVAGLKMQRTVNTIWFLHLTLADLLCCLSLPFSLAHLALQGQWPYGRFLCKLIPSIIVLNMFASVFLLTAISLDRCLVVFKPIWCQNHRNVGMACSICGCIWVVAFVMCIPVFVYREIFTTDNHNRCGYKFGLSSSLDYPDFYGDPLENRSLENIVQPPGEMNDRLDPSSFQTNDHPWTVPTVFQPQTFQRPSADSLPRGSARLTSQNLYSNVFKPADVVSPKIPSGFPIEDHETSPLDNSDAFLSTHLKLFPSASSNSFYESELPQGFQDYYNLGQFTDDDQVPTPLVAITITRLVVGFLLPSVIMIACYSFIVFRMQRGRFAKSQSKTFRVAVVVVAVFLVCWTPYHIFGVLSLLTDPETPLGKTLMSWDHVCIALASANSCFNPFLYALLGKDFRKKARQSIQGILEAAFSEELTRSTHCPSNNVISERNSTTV

T2: Complement C3a receptor 1 (C3aR1) fused to Rluc8 on the C-terminus (UniProt Q16581)
T2 sequence: T1 sequence (Q16581 1-482)


Experiments:
3T3-L1 cells = assay: Fluo-4 calcium influx assay in 3T3-L1 cells; type: cell-based
Method in brief: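 3T3-L1 cells plated at 60% confluency on collagen-coated chamber slides. Next day, medium replaced with HBSS and cells loaded with 2.5 μM Fluo-4 AM for 30 min. Single cells imaged every second for 3 min, with treatment added at 30 s; UTP served as positive control. AUC over the first 60 s taken after background removal, with each cell normalised to its basal intensity. Values were normalised to control and rescaled to 0–1.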

C3aR1 [1] = biological target: T1, C3aR1; assay: ELISA surface expression; type: cell-based
C3aR1 [2] = biological target: T1, C3aR1; assay: C3aR1 β-arrestin1 recruitment BRET assay; type: cell-based
Method in brief: (§1)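 HEK293T co-transfected 1:3:15 with C-terminal Rluc8-tagged C3aR1, GRK2 and N-terminal Venus-β-arrestin1 or Venus-β-arrestin2, then plated overnight in DMEM with 1% dialyzed FBS. Cells washed, then test compound (3×) added in HBSS/HEPES buffer, pH 7.4. Coelenterazine h (5 μM final) added 15 min before reading at 485/530 nm, at time points up to 60 min, 37 °C. Net BRET was Venus/Rluc8 corrected against wells lacking Venus-arrestin, plotted against concentration.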

C3aR1 [3] = biological target: T1, C3aR1; assay: C3aR1 β-arrestin2 recruitment BRET assay; type: cell-based
Method in brief: as §1

C3aR1 [4] = biological target: T1, C3aR1; assay: C3aR1 G protein dissociation BRET assay; type: cell-based
Method in brief: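 HEK293T co-transfected 1:1:1:1 with Gα-Rluc8, Gβ1, GFP2-Gγ and C3aR1, repeated for each Gα subtype (i, o, z, s, olf, q, 11–15). Cells plated overnight in DMEM with 1% dialyzed FBS. Test compound (3×) added in duplicate in HBSS/20 mM HEPES/0.1% BSA/0.01% ascorbic acid, pH 7.4, for 60 min at 37 °C. Coelenterazine 400a (5 μM final) added for 15 min; read at 400/515 nm. GFP2/Rluc8 ratio fitted by log(agonist)-response; three independent experiments, mean and SEM.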

3T3-L1 adipocytes = assay: Lipolysis; type: cell-based; conditions: 30 min or 3 h incubation
Method in brief: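 3T3-L1 cells differentiated with insulin-containing medium and used 8–9 days after induction. Serum-starved in KRH buffer, then given ISO 50 nM plus test compound (10 nM to 1 μM) for 30 min or 3 h. Medium heat-inactivated at 60 °C for 20 min, then glycerol measured colorimetrically at 540 nm. Glycerol normalised to Bradford protein and expressed as fold over control in the same experiment. One-way ANOVA with Tukey.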

C3aR1 [5] = biological target: T1, C3aR1; assay: Gi/o-mediated cAMP inhibition Glosensor assay; type: cell-based
[6] = biological target: T2, Complement C3a receptor 1 (C3aR1) fused to Rluc8 on the C-terminus

β-arr2-dependent C3aR1 internalization compared to C3a63-77 (C3aR1 [1]) | β-arrestin1 recruitment potency compared to C3a63-77 (C3aR1 [2]) | β-arrestin2 recruitment potency compared to C3a63-77 (C3aR1 [3]) | fold more potent to cause G protein dissociation compared to C3a63-77 (C3aR1 [4]; Gi/o/z subtypes) | G protein dissociation at Gs, Gq or G12/13 subtypes (C3aR1 [4]; full screen panel of Gα proteins) | activity in FSK-induced Gi/o-mediated cAMP inhibition (C3aR1 [5]) | recruitment of Venus-β-arrestin1 to C3aR1-Rluc8 by BRET, EC50 of the agonist [6] | recruitment of Venus-β-arrestin2 to C3aR1-Rluc8 by BRET, EC50 of the agonist [6] | Molecule | induction of calcium influx by the compound alone (3T3-L1 cells) | G protein dissociation activity across Gi/o/z subtypes (C3aR1 [4]; all tested Gi/o/z subtypes) | potentiation of adrenergic (ISO)-induced lipolysis (3T3-L1 adipocytes)
more potent and efficacious | more potent than C3a63-77 | more potent than C3a63-77 | ~10 fold | no activity | shows agonist activity | – | – | NC(N)=NCCC[C@H](NC(=O)COCC(c1ccccc1)c1ccccc1)C(=O)O [SB290157] | does not induce calcium influx | robust C3aR1 G protein dissociation agonist activity | did not potentiate
– | – | – | – | – | – | 191 nM | 542 nM | TLQPPASSRRRHFHHALPPAR [mouse TLQP-21] | – | – | –
– | – | – | – | – | – | – | 3180 nM | TLQPPSALRRRHYHHALPPSR [human TLQP-21] | – | – | –
